Assay results from ChEMBL document CHEMBL1126564, “Synthesis and antimicrobial evaluation of a series of 7-[3-amino (or aminomethyl)-4-aryl (or cyclopropyl)-1-pyrrolidinyl]-4-quinolone- and -1,8-naphthyridone-3-carboxylic acids” (1993).
In brackets after ≈: the same amount, converted by molar mass.

Assays:
Type in all cases: functional
Enterobacter cloacae = test: Minimum inhibitory concentration against […] MA-2646
Procedure, shortened: (§1)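 Standard microdilution method against a panel of five Gram-negative and five Gram-positive bacterial strains. The MIC (µg/mL) was recorded for each strain.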

Escherichia coli = test: Minimum inhibitory concentration against Escherichia coli Vogel; procedure, shortened: as §1
Pseudomonas aeruginosa = test: Minimum inhibitory concentration against Pseudomonas aeruginosa UI-18; procedure, shortened: as §1
Streptococcus pneumoniae = test: Minimum inhibitory concentration against Streptococcus pneumoniae SV-1; procedure, shortened: as §1
Staphylococcus aureus [1] = test: Minimum inhibitory concentration against Staphylococcus aureus H-228; procedure, shortened: as §1
Providencia rettgeri = test: Minimum inhibitory concentration against Providencia rettgeri M-1771; procedure, shortened: as §1
Klebsiella pneumoniae = test: Minimum inhibitory concentration against Klebsiella pneumoniae MGH-2; procedure, shortened: as §1
Staphylococcus aureus [2] = test: Minimum inhibitory concentration against Staphylococcus aureus UC-76; procedure, shortened: as §1
Enterococcus faecalis = test: Minimum inhibitory concentration against […] MGH-2; procedure, shortened: as §1
Streptococcus pyogenes = test: Minimum inhibitory concentration against Streptococcus pyogenes C-203; procedure, shortened: as §1
[3] = Enterobacter cloacae, read-out: MIC
[4] = Escherichia coli, read-out: MIC
[5] = Pseudomonas aeruginosa, read-out: MIC
[6] = Streptococcus pneumoniae, read-out: MIC
[7] = Staphylococcus aureus, read-out: MIC
[8] = Providencia rettgeri, read-out: MIC
[9] = Klebsiella pneumoniae, read-out: MIC
[10] = Enterococcus faecalis, read-out: MIC
[11] = Streptococcus pyogenes, read-out: MIC

MIC (Enterobacter cloacae; [3]) [µg/mL]	MIC (Escherichia coli; [4]) [µg/mL]	MIC (Pseudomonas aeruginosa; [5]) [µg/mL]	MIC (Streptococcus pneumoniae; [6]) [µg/mL]	MIC (Staphylococcus aureus [1]; [7]) [µg/mL]	MIC (Providencia rettgeri; [8]) [µg/mL]	MIC (Klebsiella pneumoniae; [9]) [µg/mL]	MIC (Staphylococcus aureus [2]; [7]) [µg/mL]	MIC (Enterococcus faecalis; [10]) [µg/mL]	MIC (Streptococcus pyogenes; [11]) [µg/mL]	MIC (Pseudomonas aeruginosa) [µg/mL]	SMILES	MIC (Enterobacter cloacae) [µg/mL]	MIC (Escherichia coli) [µg/mL]	MIC (Streptococcus pneumoniae) [µg/mL]	MIC (Staphylococcus aureus [1]) [µg/mL]	MIC (Providencia rettgeri) [µg/mL]	MIC (Klebsiella pneumoniae) [µg/mL]	MIC (Staphylococcus aureus [2]) [µg/mL]	MIC (Enterococcus faecalis) [µg/mL]	MIC (Streptococcus pyogenes) [µg/mL]
0.4 (≈ 0.827 µM)	0.4 (≈ 0.827 µM)	3.1 (≈ 6.41 µM)	0.4 (≈ 0.827 µM)	0.1 (≈ 0.207 µM)	1.6 (≈ 3.31 µM)	0.8 (≈ 1.65 µM)	0.05 (≈ 0.103 µM)	0.4 (≈ 0.827 µM)	0.4 (≈ 0.827 µM)	–	COC(=O)c1ccc(C2CN(c3c(F)cc4c(=O)c(C(=O)O)cn(C5CC5)c4c3F)CC2N)cc1 (stereo not given)	–	–	–	–	–	–	–	–	–
0.1 (≈ 0.269 µM)	0.05 (≈ 0.135 µM)	0.8 (≈ 2.15 µM)	0.1 (≈ 0.269 µM)	0.1 (≈ 0.269 µM)	0.1 (≈ 0.269 µM)	0.05 (≈ 0.135 µM)	≤ 0.025	0.1 (≈ 0.269 µM)	0.1 (≈ 0.269 µM)	–	NC1CN(c2cc3c(cc2F)c(=O)c(C(=O)O)cn3C2CC2)CC1C1CC1 (stereo not given)	–	–	–	–	–	–	–	–	–
0.1 (≈ 0.22 µM)	0.1 (≈ 0.22 µM)	1.6 (≈ 3.52 µM)	0.05 (≈ 0.11 µM)	0.1 (≈ 0.22 µM)	0.2 (≈ 0.44 µM)	0.2 (≈ 0.44 µM)	0.025 (≈ 0.055 µM)	0.05 (≈ 0.11 µM)	0.05 (≈ 0.11 µM)	–	NCC1CN(c2c(F)cc3c(=O)c(C(=O)O)cn(C4CC4)c3c2F)CC1c1ccc(N)cc1 (stereo not given)	–	–	–	–	–	–	–	–	–
0.2 (≈ 0.427 µM)	0.2 (≈ 0.427 µM)	3.1 (≈ 6.62 µM)	0.1 (≈ 0.213 µM)	0.025 (≈ 0.0534 µM)	0.4 (≈ 0.854 µM)	0.2 (≈ 0.427 µM)	0.013 (≈ 0.0277 µM)	0.1 (≈ 0.213 µM)	0.1 (≈ 0.213 µM)	–	CN(C)c1ccc(C2CN(c3c(F)cc4c(=O)c(C(=O)O)cn(C5CC5)c4c3F)CC2N)cc1 (stereo not given)	–	–	–	–	–	–	–	–	–
0.025 (≈ 0.0568 µM)	0.025 (≈ 0.0568 µM)	0.8 (≈ 1.82 µM)	0.05 (≈ 0.114 µM)	0.013 (≈ 0.0295 µM)	0.1 (≈ 0.227 µM)	0.05 (≈ 0.114 µM)	0.006 (≈ 0.0136 µM)	0.05 (≈ 0.114 µM)	0.1 (≈ 0.227 µM)	–	Nc1c(F)c(N2CC(N)C(c3ccccc3)C2)c(F)c2c1c(=O)c(C(=O)O)cn2C1CC1 (stereo not given)	–	–	–	–	–	–	–	–	–
0.05 (≈ 0.116 µM)	0.05 (≈ 0.116 µM)	0.4 (≈ 0.931 µM)	0.006 (≈ 0.014 µM)	0.025 (≈ 0.0582 µM)	0.1 (≈ 0.233 µM)	0.1 (≈ 0.233 µM)	0.003 (≈ 0.00699 µM)	0.013 (≈ 0.0303 µM)	0.013 (≈ 0.0303 µM)	–	NCC1CN(c2c(F)cc3c(=O)c(C(=O)O)cn(C4CC4)c3c2F)CC1c1ccco1 (stereo not given)	–	–	–	–	–	–	–	–	–
0.2 (≈ 0.457 µM)	0.2 (≈ 0.457 µM)	1.6 (≈ 3.66 µM)	0.05 (≈ 0.114 µM)	0.2 (≈ 0.457 µM)	0.8 (≈ 1.83 µM)	0.4 (≈ 0.914 µM)	0.025 (≈ 0.0571 µM)	0.1 (≈ 0.229 µM)	0.05 (≈ 0.114 µM)	–	NCC1CN(c2nc3c(cc2F)c(=O)c(C(=O)O)cn3C2CC2)CC1c1ccc(N)cc1 (cis isomer)	–	–	–	–	–	–	–	–	–
–	–	–	–	–	–	–	–	–	–	1.6 (≈ 3.66 µM)	NCC1CN(c2nc3c(cc2F)c(=O)c(C(=O)O)cn3C2CC2)CC1c1ccc(N)cc1 (trans isomer)	0.2 (≈ 0.457 µM)	0.2 (≈ 0.457 µM)	0.05 (≈ 0.114 µM)	0.4 (≈ 0.914 µM)	0.4 (≈ 0.914 µM)	0.2 (≈ 0.457 µM)	0.05 (≈ 0.114 µM)	0.1 (≈ 0.229 µM)	0.05 (≈ 0.114 µM)
1.6 (≈ 3.6 µM)	1.6 (≈ 3.6 µM)	2.5 (≈ 5.62 µM)	1.6 (≈ 3.6 µM)	1.6 (≈ 3.6 µM)	6.3 (≈ 14.2 µM)	3.1 (≈ 6.97 µM)	0.4 (≈ 0.9 µM)	1.6 (≈ 3.6 µM)	1.6 (≈ 3.6 µM)	–	CCOC(=O)C1CC1C1CN(c2nc3c(cc2F)c(=O)c(C(=O)O)cn3C2CC2)CC1N (trans isomer)	–	–	–	–	–	–	–	–	–
0.1 (≈ 0.22 µM)	0.1 (≈ 0.22 µM)	1.6 (≈ 3.51 µM)	0.05 (≈ 0.11 µM)	0.025 (≈ 0.0549 µM)	0.4 (≈ 0.878 µM)	0.2 (≈ 0.439 µM)	0.013 (≈ 0.0285 µM)	0.1 (≈ 0.22 µM)	0.05 (≈ 0.11 µM)	–	COc1ccc(C2CN(c3c(F)cc4c(=O)c(C(=O)O)cn(C5CC5)c4c3F)CC2N)cc1 (trans isomer)	–	–	–	–	–	–	–	–	–
0.8 (≈ 1.83 µM)	0.8 (≈ 1.83 µM)	3.1 (≈ 7.09 µM)	0.2 (≈ 0.457 µM)	3.1 (≈ 7.09 µM)	1.6 (≈ 3.66 µM)	0.8 (≈ 1.83 µM)	0.4 (≈ 0.914 µM)	0.8 (≈ 1.83 µM)	0.2 (≈ 0.457 µM)	–	NCc1cccc(C2CN(c3nc4c(cc3F)c(=O)c(C(=O)O)cn4C3CC3)CC2N)c1 (trans isomer)	–	–	–	–	–	–	–	–	–
0.1 (≈ 0.236 µM)	0.1 (≈ 0.236 µM)	1.6 (≈ 3.77 µM)	0.2 (≈ 0.471 µM)	0.4 (≈ 0.942 µM)	0.4 (≈ 0.942 µM)	0.2 (≈ 0.471 µM)	0.1 (≈ 0.236 µM)	0.1 (≈ 0.236 µM)	0.2 (≈ 0.471 µM)	–	NC1CN(c2nc3c(cc2F)c(=O)c(C(=O)O)cn3C2CC2)CC1c1ccc(O)cc1 (trans isomer)	–	–	–	–	–	–	–	–	–

SMILES	MIC (Enterobacter cloacae; [3]) [µg/mL]	MIC (Escherichia coli; [4]) [µg/mL]	MIC (Pseudomonas aeruginosa; [5]) [µg/mL]	MIC (Streptococcus pneumoniae; [6]) [µg/mL]	MIC (Staphylococcus aureus [1]; [7]) [µg/mL]	MIC (Providencia rettgeri; [8]) [µg/mL]	MIC (Klebsiella pneumoniae; [9]) [µg/mL]	MIC (Staphylococcus aureus [2]; [7]) [µg/mL]	MIC (Enterococcus faecalis; [10]) [µg/mL]	MIC (Streptococcus pyogenes; [11]) [µg/mL]	MIC (Pseudomonas aeruginosa) [µg/mL]	MIC (Enterobacter cloacae) [µg/mL]	MIC (Escherichia coli) [µg/mL]	MIC (Streptococcus pneumoniae) [µg/mL]	MIC (Staphylococcus aureus [1]) [µg/mL]	MIC (Providencia rettgeri) [µg/mL]	MIC (Klebsiella pneumoniae) [µg/mL]	MIC (Staphylococcus aureus [2]) [µg/mL]	MIC (Enterococcus faecalis) [µg/mL]	MIC (Streptococcus pyogenes) [µg/mL]
COc1ccccc1C1CN(c2nc3c(cc2F)c(=O)c(C(=O)O)cn3C2CC2)CC1N (cis isomer)	–	–	> 3.1	–	–	–	–	–	–	–	–	0.8 (≈ 1.82 µM)	0.8 (≈ 1.82 µM)	0.8 (≈ 1.82 µM)	0.4 (≈ 0.912 µM)	3.1 (≈ 7.07 µM)	1.6 (≈ 3.65 µM)	0.2 (≈ 0.456 µM)	0.8 (≈ 1.82 µM)	1.6 (≈ 3.65 µM)
